Measured values taken from ChEMBL document CHEMBL1141109, “Synthesis of an estrogen receptor beta-selective radioligand: 5-[18F]fluoro-(2R,3S)-2,3-bis(4-hydroxyphenyl)pentanenitrile and comparison of in vivo distribution with 16alpha-[18F]fluoro-17beta-estradiol” (J Med Chem, 2005).

How the values were obtained:
[1] = Biodistribution of [18F]FEDPN in beta estrogen receptor knock out mouse blood after 1 h; (n=3); assay type: ADME, organism-based; conditions: in vivo
Outline: (§1)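 αERKO and βERKO mice, staged by daily vaginal smears and kept on estrogen-free chow, were studied in a nonestrous stage. Each mouse received 11 μCi of tracer in 130 μL of 10% ethanol/saline. Mice were killed at 30 min, 1 h or 2 h (n = 3 each). Organs were removed, blotted, weighed and gamma-counted against an injectate standard. Uptake is given as %ID/g ± SD.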

[2] = Biodistribution of [18F]FEDPN in beta estrogen receptor knock out mouse kidney after 30 min; (n=3); assay type: ADME, organism-based; conditions: in vivo, 0.5 h; outline: as §1
[3] = Biodistribution of [18F]FEDPN in beta estrogen receptor knock out mouse liver after 2 h; (n=3); assay type: ADME, organism-based; conditions: in vivo; outline: as §1
[4] = Biodistribution of [18F]FEDPN in alpha estrogen receptor knock out mouse lung after 1 h; (n=3); assay type: ADME, organism-based; conditions: in vivo; outline: as §1
[5] = Biodistribution of [18F]FEDPN in beta estrogen receptor knock out mouse bone after 30 min; (n=3); assay type: ADME, organism-based, Bone element; conditions: in vivo, 0.5 h; outline: as §1
[6] = Biodistribution of [18F]FEDPN in beta estrogen receptor knock out mouse liver after 1 h; (n=3); assay type: ADME, organism-based; conditions: in vivo; outline: as §1
[7] = Biodistribution of [18F]FEDPN in beta estrogen receptor knock out mouse brain after 30 min; (n=3); assay type: ADME, organism-based; conditions: in vivo, 0.5 h; outline: as §1
[8] = Biodistribution of [18F]FEDPN in beta estrogen receptor knock out mouse uterus after 30 min; (n=3); assay type: ADME, organism-based; conditions: in vivo, 0.5 h
Outline: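 αERKO and βERKO mice were fed estrogen-free chow and staged by daily vaginal smears. Mice in a nonestrous stage each received 11 µCi tracer in 130 µL 10% ethanol/saline. Organs were taken at 30 min, 1 h or 2 h and gamma-counted. Uptake is expressed as %ID/g ± SD, three animals per point.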

[9] = Biodistribution of [18F]FEDPN in alpha estrogen receptor knock out mouse heart after 2 h; (n=3); assay type: ADME, organism-based; conditions: in vivo
Outline: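 ERKO female mice (αERKO or βERKO), rested 48 h after shipping, placed on estrogen-free chow, and staged by daily vaginal smears. Injected in a nonestrous stage with 11 µCi [18F]FEDPN in 130 µL of 10% ethanol/saline. Killed at 30 min, 1 h or 2 h. Organs counted and reported as %ID/g ± SD, three animals per point.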

[10] = Biodistribution of [18F]FES in beta estrogen receptor knock out mouse brain after 30 min(n=2); mice in nonestrus stage; assay type: ADME, organism-based; conditions: in vivo, 0.5 h
[11] = Biodistribution of [18F]FES in beta estrogen receptor knock out mouse liver after 1 h; (n=3); assay type: ADME, organism-based; conditions: in vivo
[12] = Biodistribution of [18F]-FES in alpha estrogen receptor knock out mouse thymus after 30 min; (n=3); assay type: ADME, organism-based; conditions: in vivo, 0.5 h
Outline: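 Female αERKO mice rested 48 h after shipping and fed estrogen-free chow. Estrous stage was checked by daily vaginal smears, and mice were used in diestrus. Each received 13 µCi [18F]FES in 100 µL 10% ethanol/saline. Animals were sacrificed at 30 min, 1 h or 2 h (n = 3 each). Tissue uptake is reported as %ID/g ± SD.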

[13] = Biodistribution of [18F]FES in beta estrogen receptor knock out mouse uterus after 2 h; (n=3); assay type: ADME, organism-based; conditions: in vivo
[14] = Biodistribution of [18F]FES in beta estrogen receptor knock out mouse fat after 2 h; (n=3); assay type: ADME, organism-based, Adipose tissue; conditions: in vivo

SMILES	Biodistribution [1]	Biodistribution [2]	Biodistribution [3]	Biodistribution [4]	Biodistribution [5]	Biodistribution [6]	Biodistribution [7]	Biodistribution [8]	Biodistribution [9]	Biodistribution [10]	Biodistribution [11]	Biodistribution [12]	Biodistribution [13]	Biodistribution [14]
N#C[C@H](c1ccc(O)cc1)[C@@H](CCF)c1ccc(O)cc1	1.12 %ID/g	4.83 %ID/g	2.04 %ID/g	2.04 %ID/g	3.35 %ID/g	3.79 %ID/g	0.93 %ID/g	1.85 %ID/g	0.25 %ID/g	–	–	–	–	–
C[C@]12CC[C@@H]3c4ccc(O)cc4CC[C@H]3[C@@H]1C[C@@H](F)[C@@H]2O [FLUOROESTRADIOL]	–	–	–	–	–	–	–	–	–	0.81 %ID/g	5.85 %ID/g	0.68 %ID/g	9.23 %ID/g	0.41 %ID/g
